# ChEMBL document CHEMBL4673366, “Cyclic Phosphopantothenic Acid Prodrugs for Treatment of Pantothenate Kinase-Associated Neurodegeneration” (J Med Chem, 2020)
# The source made the active and inactive calls. No cut-off for these calls is given here.
# Columns and labels:
# [1] = Induction of Coenzyme A regeneration in human IMR-32 PANK2 knockdown cells at 50 uM for 24 hrs by HPLC analysis relative to control; assay type: functional
# How it was run: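 PANK2-knockout neuroblastoma cells were grown in MEM with 10% FBS and 1 µg/mL puromycin and seeded at 0.2×10⁶ cells/well. After 72 h, they were dosed at 50 µM in DMSO (final 0.1%) at 37 °C. Washed, frozen pellets were reconstituted in ammonium acetate (pH 5.1) with internal standard, and free CoA was measured by LC-MS/MS. Intracellular volume was taken as 2 µL/10⁶ cells; results are fold over vehicle-treated cells.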
# IMR-32 [2] = assay: Increase in tubulin acetylation in human IMR-32 PANK2 knockdown cells at 50 uM for 48 hrs by Western blot analysis; assay type: functional
# IMR-32 [3] = assay: Increase in histone H3 acetylation in human IMR-32 PANK2 knockdown cells at 50 uM for 48 hrs by Western blot analysis; assay type: functional
# IMR-32 [4] = assay: Decrease in lipid droplet content in human IMR-32 PANK2 knockdown cells at 10 uM for 48 hrs by Nile red staining based inverted microscopic analysis; assay type: functional
# How it was run: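 PANK2-knockout neuroblastoma cells were treated for 48 h, then fixed and stained with 100 ng/mL Nile Red. Cells were imaged on an inverted microscope at 60×, and lipid droplet content was quantified by plate fluorimetry. Data are mean ± sd of two biological replicates, each in duplicate; two-tailed paired Student's t-test.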
# [5] = Effect on free coenzyme A level in C57BL6 mouse brain at 500 mg/kg, po administered as single dose measured after 1 hr UPLC quadrupole-time-of-flight mass spectrometry (Rvb =100%); assay type: functional
# How it was run: (§1)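 C57BL6 mice, three per time point, received one oral 500 mg/kg dose of isotopically labeled prodrug, and brains were taken at 0, 1, 6 and 24 h. Brains were homogenized in water (3 mL/g), protein was precipitated with MeOH, and dried supernatant was reconstituted in 10 mM ammonium acetate (pH ~5). Analysis was UPLC-QTOF MS in positive ESI, scoring labeled CoA (+6, +4 amu) as a share of free CoA.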
# [6] = Effect on free coenzyme A level in C57BL6 mouse brain at 500 mg/kg, po administered as single dose measured after 6 hr UPLC quadrupole-time-of-flight mass spectrometry (Rvb =100%); assay type: functional; how it was run: as §1
# [7] = Effect on free coenzyme A level in C57BL6 mouse brain at 500 mg/kg, po administered as single dose measured after 24 hrs UPLC quadrupole-time-of-flight mass spectrometry (Rvb =100%); assay type: functional; how it was run: as §1
structure (smiles),measurement,setting,value
COC(=O)CCNC(=O)[C@@H]1OP(=O)(OCOC(=O)C(C)(C)C)OCC1(C)C (mixture of isomers),fold change (FC),[1],180
same,Activity,IMR-32 [2],Active
same,Activity,IMR-32 [3],Active
same,inhibition,IMR-32 [4],Active
same,Activity,[5],100%
same,Activity,[6],92%
same,Activity,[7],85%
